These results are taken from ChEMBL document CHEMBL1135962, “The first synthesis and antifungal activities of 9-methoxystrobilurin-type beta-substituted beta-methoxyacrylate” (2002).

The source made the active and inactive calls. The calls are words filed in the database; no cut-off is given here.

Experiment [1] has as its system Aspergillus fumigatus. Description: Compound was evaluated for antifungal activity against Aspergillus fumigatum R-1301 as diameter of inhibition zone at a concentration 0.1 ug/disk; NE means not effective. The format is functional, organism-based. In a few lines: (§1)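 Disk-diffusion assay against the fungal strain named in the line. Inhibition-zone diameter was measured after 48 h incubation and is the mean of two samples. Scoring codes used: not effective, slightly effective, incomplete inhibition.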

For experiment [2], the system named is Aspergillus fumigatus. Briefly: Compound was evaluated for antifungal activity against Aspergillus fumigatum R-1301 as diameter of inhibition zone at a concentration 1 ug/disk. It counts as functional. The gist of the method:
as §1

Experiment [3] concerns Aspergillus fumigatus. Briefly: Compound was evaluated for antifungal activity against Aspergillus fumigatum R-1301 as diameter of inhibition zone at a concentration 10 ug/disk. The format is functional. In a few lines:
as §1

The subject of experiment [4] is Candida albicans. Description: Compound was evaluated for antifungal activity against Candida albicans IFO 1594 as diameter of inhibition zone at a concentration 0.1 ug/disk; NE means not effective. The format is functional, organism-based. In a few lines: as §1
Experiment [5] relates to Candida albicans. Description: Compound was evaluated for antifungal activity against Candida albicans IFO 1594 as diameter of inhibition zone at a concentration 1 ug/disk and showed incomplete inhibition. It counts as functional. The gist of the method:
as §1

Experiment [6] concerns Candida albicans. Description: Compound was evaluated for antifungal activity against Candida albicans IFO 1594 as diameter of inhibition zone at a concentration 10 ug/disk and showed incomplete inhibition. It counts as functional. The gist of the method: as §1
Experiment [7] concerns Fusarium solani. Briefly: Compound was evaluated for antifungal activity against Fusarium solani R-2800 as diameter of inhibition zone at a concentration 0.1 ug/disk; NE means not effective. It counts as functional, organism-based. The gist of the method: as §1
Experiment [8] deals with Fusarium solani. Description: Compound was evaluated for antifungal activity against Fusarium solani R-2800 as diameter of inhibition zone at a concentration 1 ug/disk; NE means not effective. The format is functional, organism-based. In a few lines: as §1
Experiment [9] relates to Fusarium solani. Description: Compound was evaluated for antifungal activity against Fusarium solani R-2800 as diameter of inhibition zone at a concentration 10 ug/disk; NE means not effective. It counts as functional, organism-based. The gist of the method: as §1
Experiment [10] has as its system Penicillium citrinum. Briefly: Compound was evaluated for antifungal activity against penicillium ctrinum R-3703 as diameter of inhibition zone at a concentration 10 ug/disk. It counts as functional. In a few lines: as §1
Experiment [11] deals with Penicillium citrinum. Description: Compound was evaluated for antifungal activity against penicillium ctrinum R-3703 as diameter of inhibition zone at a concentration 1 ug/disk. The format is functional. The gist of the method: as §1
The subject of experiment [12] is Saccharomyces cerevisiae. Description: Compound was evaluated for antifungal activity against Saccharomyces cerevisiae IAM 4861 as diameter of inhibition zone at a concentration 10 ug/disk and showed incomplete inhibition. The format is functional. In a few lines:
as §1

Experiment [13] relates to Saccharomyces cerevisiae. Briefly: Compound was evaluated for antifungal activity against Saccharomyces cerevisiae IAM 4861 as diameter of inhibition zone at a concentration 0.1 ug/disk; NE means not effective. It counts as functional, organism-based. In a few lines:
as §1

The test system of experiment [14] is Saccharomyces cerevisiae. Briefly: Compound was evaluated for antifungal activity against Saccharomyces cerevisiae IAM 4861 as diameter of inhibition zone at a concentration 1 ug/disk and showed incomplete inhibition. The format is functional. In a few lines:
as §1

Experiment [15] has as its system Penicillium citrinum. Briefly: Compound was evaluated for antifungal activity against penicillium ctrinum R-3703 as diameter of inhibition zone at a concentration 0.1 ug/disk; SE means slightly effective. It counts as functional, organism-based. The gist of the method:
as §1

The test system of experiment [16] is Aspergillus fumigatus. Briefly: Compound was evaluated for antifungal activity against Aspergillus fumigatum R-1301 as diameter of inhibition zone at a concentration 1 ug/disk; NE means not effective. It counts as functional, organism-based. The gist of the method:
as §1

Experiment [17] relates to Aspergillus fumigatus. Description: Compound was evaluated for antifungal activity against Aspergillus fumigatum R-1301 as diameter of inhibition zone at a concentration 10 ug/disk; NE means not effective. It counts as functional, organism-based. The gist of the method:
as §1

Experiment [18] concerns Candida albicans. Briefly: Compound was evaluated for antifungal activity against Candida albicans IFO 1594 as diameter of inhibition zone at a concentration 1 ug/disk; NE means not effective. It counts as functional, organism-based. In a few lines:
as §1

The test system of experiment [19] is Candida albicans. Briefly: Compound was evaluated for antifungal activity against Candida albicans IFO 1594 as diameter of inhibition zone at a concentration 10 ug/disk; NE means not effective. The format is functional, organism-based. In a few lines: as §1
Experiment [20] concerns Penicillium citrinum. Briefly: Compound was evaluated for antifungal activity against penicillium ctrinum R-3703 as diameter of inhibition zone at a concentration 10 ug/disk; NE means not effective. It counts as functional, organism-based. The gist of the method:
as §1

The subject of experiment [21] is Penicillium citrinum. Description: Compound was evaluated for antifungal activity against penicillium ctrinum R-3703 as diameter of inhibition zone at a concentration 0.1 ug/disk; NE means not effective. The format is functional, organism-based. In a few lines: as §1
Experiment [22] concerns Penicillium citrinum. Briefly: Compound was evaluated for antifungal activity against penicillium ctrinum R-3703 as diameter of inhibition zone at a concentration 1 ug/disk; NE means not effective. It counts as functional, organism-based. The gist of the method:
as §1

Experiment [23] deals with Saccharomyces cerevisiae. Description: Compound was evaluated for antifungal activity against Saccharomyces cerevisiae IAM 4861 as diameter of inhibition zone at a concentration 10 ug/disk; NE means not effective. It counts as functional, organism-based. The gist of the method: as §1
For experiment [24], the system named is Saccharomyces cerevisiae. Briefly: Compound was evaluated for antifungal activity against Saccharomyces cerevisiae IAM 4861 as diameter of inhibition zone at a concentration 1 ug/disk; NE means not effective. It counts as functional, organism-based. In a few lines:
as §1

Experiment [25] deals with Fusarium solani. Description: Compound was evaluated for antifungal activity against Fusarium solani R-2800 as diameter of inhibition zone at a concentration 1 ug/disk and showed incomplete inhibition. It counts as functional. In a few lines:
as §1

Experiment [26] has as its system Fusarium solani. Description: Compound was evaluated for antifungal activity against Fusarium solani R-2800 as diameter of inhibition zone at a concentration 10 ug/disk and showed incomplete inhibition. It counts as functional. The gist of the method:
as §1

In experiment [27] the test system is Candida albicans. Description: Compound was evaluated for antifungal activity against Candida albicans IFO 1594 as diameter of inhibition zone at a concentration 10 ug/disk; SE means slightly effective. It counts as functional, organism-based. The gist of the method: as §1
Experiment [28] has as its system Saccharomyces cerevisiae. Description: Compound was evaluated for antifungal activity against Saccharomyces cerevisiae IAM 4861 as diameter of inhibition zone at a concentration 10 ug/disk; SE means slightly effective. It counts as functional, organism-based. In a few lines: as §1
In experiment [29] the test system is Candida albicans. Description: Compound was evaluated for antifungal activity against Candida albicans IFO 1594 as diameter of inhibition zone at a concentration 10 ug/disk. The format is functional, organism-based. In a few lines: (§2)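 Disk-diffusion assay against the listed yeast strains (C. albicans IFO 1594; S. cerevisiae IAM 4861). Inhibition-zone diameter read after 48 hr incubation, reported as the mean of two samples. Activity scored as not effective, slightly effective, or incomplete inhibition where applicable.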

The test system of experiment [30] is Saccharomyces cerevisiae. Description: Compound was evaluated for antifungal activity against Saccharomyces cerevisiae IAM 4861 as diameter of inhibition zone at a concentration 10 ug/disk. The format is functional, organism-based. The gist of the method: as §2
Experiment [31] has as its system Penicillium citrinum. Briefly: Compound was evaluated for antifungal activity against penicillium ctrinum R-3703 as diameter of inhibition zone at a concentration 1 ug/disk; SE means slightly effective. The format is functional, organism-based. The gist of the method: as §1
In experiment [32] the test system is Saccharomyces cerevisiae. Description: Compound was evaluated for antifungal activity against Saccharomyces cerevisiae IAM 4861 as diameter of inhibition zone at a concentration 1 ug/disk; SE means slightly effective. The format is functional, organism-based. In a few lines: as §1

In the case of `COC(=O)\C=C(OC)/C(C)=C(\C=C\c1cccs1)OC`, the Inhibition zone result in [1], in experiment [4], in experiment [7], in experiment [8], in experiment [9] and in experiment [13] was “inactive” throughout. For the same compound, the Inhibition zone in experiment [2] came to 20 mm; in experiment [3], 29 mm; in experiment [5], 16 mm; in experiment [6], 32 mm; in [10], 40 mm; in experiment [11], 21 mm. The Inhibition zone in [12] was 49 mm; in [14], 31 mm; in experiment [15] it was “Slightly effective”.
With `COC(=O)/C=C(/OC)[C@@H](C)[C@H](/C=C/c1ccccc1)OC` (racemic), the Inhibition zone result in experiment [1], in experiment [16], in experiment [17], in [4], in [18] and in [19] was “inactive” throughout. Besides, the Inhibition zone entry in experiment [7], in experiment [8], in experiment [9], in experiment [20], in [21] and in [22] was “inactive” in each case. The Inhibition zone result in experiment [23], in experiment [13] and in experiment [24] was “inactive” throughout.
Take `COC(=O)\C=C(OC)/C(C)=C(\C=C\c1ccc2ccccc2c1)OC`: the Inhibition zone result in [1], in [4], in experiment [7], in experiment [21], in experiment [22] and in [13] was “inactive” in each case. Also, the Inhibition zone in experiment [2] amounted to 10 mm; in experiment [3], 16 mm; in experiment [5] it was 8 mm; in experiment [6], 14 mm; in experiment [25], 19 mm; in [26], 27 mm. Besides, the results for the Inhibition zone in experiment [10], in experiment [12] and in experiment [14] were 13 mm, 21 mm and 15 mm, respectively.
`COC(=O)C=C(OC)/C(C)=C(\C=C\c1ccc(OC)c(OC)c1)OC`: the Inhibition zone result in experiment [1], in experiment [4], in [18], in experiment [7], in [8] and in experiment [9] was “inactive” each time. Also, the Inhibition zone entry in [21] and in experiment [13] was “inactive” each time. Also, the Inhibition zone was 8 mm in experiment [2]; 12 mm in experiment [3]; 33 mm in experiment [10]; 18 mm in [11]; 18 mm in experiment [12]; 12 mm in experiment [14]. In experiment [27], the Inhibition zone result is given as “Slightly effective”.
With `COC(=O)/C=C(/OC)[C@H](C)[C@H](/C=C/c1ccccc1)OC` (racemic) [listing 1 of 2 here], the Inhibition zone was found to be 23 mm in experiment [3], 14 mm in [6], 26 mm in [10] and 39 mm in [12].
Take `COC(=O)\C=C(OC)/C(C)=C(\C=C\c1cccc2ccccc12)OC`: the Inhibition zone entry in [1], in experiment [16], in [17], in experiment [4], in [18] and in experiment [19] was “inactive” throughout. Moreover, the Inhibition zone result in experiment [7], in experiment [8], in [9], in [20], in experiment [21] and in [22] was “inactive” throughout. In addition, the Inhibition zone entry in experiment [13] and in experiment [24] was “inactive” each time. In [28], the Inhibition zone result was “Slightly effective”.
For `COC(=O)\C=C(OC)/C(C)=C(\C=C\c1ccccc1)OC`, the Inhibition zone result in experiment [1], in [4], in [7], in experiment [21] and in [13] was “inactive” in each case. Besides, the Inhibition zone turned out to be 17 mm in experiment [2]; 36 mm in [3]; 27 mm in [5]; 32 mm in experiment [6]; 22 mm in experiment [25]; 30 mm in experiment [26]. Moreover, the Inhibition zone in [10] amounted to 42 mm; in [11], 17 mm; in experiment [12], 46 mm; in experiment [14], 30 mm.
For the compound NYSTATIN, the Inhibition zone in [3] came to 16 mm; in experiment [29], 16 mm; in experiment [10] it was 10 mm; in experiment [30] it was 18 mm. In experiment [9], the Inhibition zone entry is “inactive”.
Regarding `COC(=O)/C=C(/OC)[C@H](C)[C@H](/C=C/c1ccccc1)OC` [listing 1 of 2 here], the Inhibition zone entry in experiment [1], in [16], in [4], in experiment [18], in [7] and in [8] was “inactive” each time. Also, the Inhibition zone entry in [9], in experiment [21] and in [13] was “inactive” each time. In experiment [31], the Inhibition zone entry is on record as “Slightly effective”.
In the case of `COC(=O)/C=C(/OC)[C@H](C)[C@H](/C=C/c1ccccc1)OC` (racemic) [listing 2 of 2 here], the Inhibition zone result in experiment [1], in [16], in [4], in experiment [18], in [7] and in experiment [8] was “inactive” throughout. Further, the Inhibition zone entry in [9], in experiment [21] and in experiment [13] was “inactive” throughout. The Inhibition zone result in [31] and in experiment [32] was “Slightly effective” in each case.
For `COC(=O)/C=C(/OC)[C@H](C)[C@H](/C=C/c1ccccc1)OC` [listing 2 of 2 here], the Inhibition zone amounted to 20 mm in experiment [6], 28 mm in experiment [10], 43 mm in [12] and 25 mm in experiment [14].
